Measurements taken from ChEMBL document CHEMBL5303300, “EUbOPEN Chemogenomics Library - Multiplex” (2023).
Where “and” joins values, the source holds several entries; their conditions need not be identical. Equal entries are not always repeated.

Columns and labels:
Assay type in all cases: toxicity, cell-based
[1] = system: Fibroblast; assay: Multiplex assay against human fibroblast; settings: number of replicates 2
Summary of the method: (§1)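 Four dyes were applied at seeding to live cells: Hoechst33342, BioTracker Green Microtubule Cytoskeleton Dye, MitoTracker Red and Annexin V Alexa Fluor 680. Imaging after compound addition used a CQ1 microscope at 37°C and 5% CO2. CellPathfinder machine-learning gating then sorted cells into Hoechst high-intensity objects or normal cells, normal cells into healthy, pyknosed or fragmented nuclei, and pyknosed cells into mitotic or apoptotic, with tubulin, mitochondrial-mass and membrane-permeability phenotypes given as per cents of healthy-nucleus cells.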

[2] = system: HEK-293T; assay: Multiplex assay against HEK293T; settings: human, number of replicates 2; summary of the method: as §1
[3] = system: U2OS; assay: Multiplex assay against U2OS; settings: human, number of replicates 2; summary of the method: as §1
[4] = 12 h, 1 µM, compound concentration 1 uM
[5] = 12 h, 10 µM, compound concentration 10 uM
[6] = 24 h, 1 µM, compound concentration 1 uM
[7] = 24 h, 10 µM, compound concentration 10 uM
[8] = 48 h, 1 µM, compound concentration 1 uM
[9] = 48 h, 10 µM, compound concentration 10 uM

## O=C1Nc2ccc(C(=O)c3ccco3)cc2C1=Cc1cc(Cl)c(O)c(Cl)c1 [GW406108X]
[1]; [4]
  Population Apoptotic (%): 28% and 31%
  Population Fragmented Nuclei (%): 8% and 6%
  Population Healthy Nuclei (%): 65% and 68%
  Population Hoechst High Intensity Objects (%): 0%
  Population Membrane Permeable-Phenotype (%): 6%
  Population Mitochondria Different-Phenotype (%): 1%
  Population Mitotic Cells (%): 71% and 68%
  Population Normal (%): 99% and 100%
  Population Pyknosed Nuclei (%): 25% and 24%
  Population Tubulin-Different-Phenotype (%): 16% and 8%
  Total Cell Count: 224 and 230
[1]; [5]
  Population Apoptotic (%): 44% and 41%
  Population Fragmented Nuclei (%): 8% and 11%
  Population Healthy Nuclei (%): 69% and 67%
  Population Hoechst High Intensity Objects (%): 0% and 2%
  Population Membrane Permeable-Phenotype (%): 6% and 5%
  Population Mitochondria Different-Phenotype (%): 0% and 2%
  Population Mitotic Cells (%): 55% and 58%
  Population Normal (%): 100% and 97%
  Population Pyknosed Nuclei (%): 21% and 20%
  Population Tubulin-Different-Phenotype (%): 18% and 14%
  Total Cell Count: 178 and 206
[1]; [6]
  Population Apoptotic (%): 46% and 45%
  Population Fragmented Nuclei (%): 8% and 9%
  Population Healthy Nuclei (%): 72%
  Population Hoechst High Intensity Objects (%): 0%
  Population Membrane Permeable-Phenotype (%): 5% and 4%
  Population Mitochondria Different-Phenotype (%): 0% and 1%
  Population Mitotic Cells (%): 53% and 55%
  Population Normal (%): 100%
  Population Pyknosed Nuclei (%): 18% and 17%
  Population Tubulin-Different-Phenotype (%): 15% and 10%
  Total Cell Count: 248 and 224
[1]; [7]
  Population Apoptotic (%): 58% and 43%
  Population Fragmented Nuclei (%): 7% and 17%
  Population Healthy Nuclei (%): 71% and 54%
  Population Hoechst High Intensity Objects (%): 0% and 1%
  Population Membrane Permeable-Phenotype (%): 9% and 10%
  Population Mitochondria Different-Phenotype (%): 1%
  Population Mitotic Cells (%): 41% and 56%
  Population Normal (%): 100% and 98%
  Population Pyknosed Nuclei (%): 21% and 28%
  Population Tubulin-Different-Phenotype (%): 27% and 23%
  Total Cell Count: 169 and 205
[1]; [8]
  Population Apoptotic (%): 70% and 55%
  Population Fragmented Nuclei (%): 10% and 9%
  Population Healthy Nuclei (%): 76% and 77%
  Population Hoechst High Intensity Objects (%): 0%
  Population Membrane Permeable-Phenotype (%): 9% and 3%
  Population Mitochondria Different-Phenotype (%): 0%
  Population Mitotic Cells (%): 29% and 44%
  Population Normal (%): 100%
  Population Pyknosed Nuclei (%): 12%
  Population Tubulin-Different-Phenotype (%): 15% and 5%
  Total Cell Count: 242 and 224
[1]; [9]
  Population Apoptotic (%): 61% and 68%
  Population Fragmented Nuclei (%): 11% and 16%
  Population Healthy Nuclei (%): 66% and 56%
  Population Hoechst High Intensity Objects (%): 0% and 1%
  Population Membrane Permeable-Phenotype (%): 12% and 10%
  Population Mitochondria Different-Phenotype (%): 0% and 1%
  Population Mitotic Cells (%): 38% and 31%
  Population Normal (%): 100% and 98%
  Population Pyknosed Nuclei (%): 22% and 26%
  Population Tubulin-Different-Phenotype (%): 36% and 31%
  Total Cell Count: 163 and 205
[2]; [4]
  Population Apoptotic (%): 52% and 54%
  Population Fragmented Nuclei (%): 4% and 3%
  Population Healthy Nuclei (%): 83% and 81%
  Population Hoechst High Intensity Objects (%): 9%
  Population Membrane Permeable-Phenotype (%): 2% and 1%
  Population Mitochondria Different-Phenotype (%): 18% and 17%
  Population Mitotic Cells (%): 47% and 45%
  Population Normal (%): 90%
  Population Pyknosed Nuclei (%): 11% and 14%
  Population Tubulin-Different-Phenotype (%): 49% and 42%
  Total Cell Count: 695 and 619
[2]; [5]
  Population Apoptotic (%): 53% and 61%
  Population Fragmented Nuclei (%): 4% and 3%
  Population Healthy Nuclei (%): 82% and 85%
  Population Hoechst High Intensity Objects (%): 7% and 9%
  Population Membrane Permeable-Phenotype (%): 2% and 1%
  Population Mitochondria Different-Phenotype (%): 19%
  Population Mitotic Cells (%): 46% and 38%
  Population Normal (%): 92% and 90%
  Population Pyknosed Nuclei (%): 13% and 10%
  Population Tubulin-Different-Phenotype (%): 67%
  Total Cell Count: 686 and 661
[2]; [6]
  Population Apoptotic (%): 55% and 53%
  Population Fragmented Nuclei (%): 7%
  Population Healthy Nuclei (%): 85% and 82%
  Population Hoechst High Intensity Objects (%): 9%
  Population Membrane Permeable-Phenotype (%): 2% and 1%
  Population Mitochondria Different-Phenotype (%): 4% and 5%
  Population Mitotic Cells (%): 44% and 46%
  Population Normal (%): 90%
  Population Pyknosed Nuclei (%): 7% and 9%
  Population Tubulin-Different-Phenotype (%): 26% and 25%
  Total Cell Count: 1089 and 967
[2]; [7]
  Population Apoptotic (%): 46% and 59%
  Population Fragmented Nuclei (%): 7% and 6%
  Population Healthy Nuclei (%): 85% and 81%
  Population Hoechst High Intensity Objects (%): 11% and 13%
  Population Membrane Permeable-Phenotype (%): 3% and 2%
  Population Mitochondria Different-Phenotype (%): 10% and 15%
  Population Mitotic Cells (%): 53% and 40%
  Population Normal (%): 88% and 86%
  Population Pyknosed Nuclei (%): 7% and 11%
  Population Tubulin-Different-Phenotype (%): 53%
  Total Cell Count: 904 and 698
[2]; [8]
  Population Apoptotic (%): 9% and 25%
  Population Fragmented Nuclei (%): 15% and 13%
  Population Healthy Nuclei (%): 81% and 82%
  Population Hoechst High Intensity Objects (%): 10% and 11%
  Population Membrane Permeable-Phenotype (%): 5% and 2%
  Population Mitochondria Different-Phenotype (%): 0%
  Population Mitotic Cells (%): 90% and 74%
  Population Normal (%): 89% and 88%
  Population Pyknosed Nuclei (%): 2% and 3%
  Population Tubulin-Different-Phenotype (%): 13% and 12%
  Total Cell Count: 2778 and 2175
[2]; [9]
  Population Apoptotic (%): 34% and 50%
  Population Fragmented Nuclei (%): 18% and 14%
  Population Healthy Nuclei (%): 78% and 80%
  Population Hoechst High Intensity Objects (%): 15% and 20%
  Population Membrane Permeable-Phenotype (%): 4% and 1%
  Population Mitochondria Different-Phenotype (%): 1% and 3%
  Population Mitotic Cells (%): 65% and 50%
  Population Normal (%): 84% and 79%
  Population Pyknosed Nuclei (%): 3% and 5%
  Population Tubulin-Different-Phenotype (%): 22% and 30%
  Total Cell Count: 1684 and 1056
[3]; [4]
  Population Apoptotic (%): 25% and 65%
  Population Fragmented Nuclei (%): 11% and 2%
  Population Healthy Nuclei (%): 76% and 87%
  Population Hoechst High Intensity Objects (%): 0%
  Population Membrane Permeable-Phenotype (%): 3% and 0%
  Population Mitochondria Different-Phenotype (%): 0%
  Population Mitotic Cells (%): 75% and 34%
  Population Normal (%): 100%
  Population Pyknosed Nuclei (%): 11% and 9%
  Population Tubulin-Different-Phenotype (%): 76% and 82%
[3]; [5]
  Population Apoptotic (%): 83% and 47%
  Population Fragmented Nuclei (%): 12% and 4%
  Population Healthy Nuclei (%): 69% and 85%
  Population Hoechst High Intensity Objects (%): 0%
  Population Membrane Permeable-Phenotype (%): 0% and 1%
  Population Mitochondria Different-Phenotype (%): 0%
  Population Normal (%): 100%
  Population Pyknosed Nuclei (%): 18% and 10%
  Population Tubulin-Different-Phenotype (%): 52% and 87%
[3]; [6]
  Population Apoptotic (%): 40% and 64%
  Population Fragmented Nuclei (%): 4% and 2%
  Population Healthy Nuclei (%): 85% and 88%
  Population Hoechst High Intensity Objects (%): 0%
  Population Membrane Permeable-Phenotype (%): 10% and 1%
  Population Mitochondria Different-Phenotype (%): 2% and 0%
  Population Mitotic Cells (%): 60% and 35%
  Population Normal (%): 100%
  Population Pyknosed Nuclei (%): 10% and 8%
  Population Tubulin-Different-Phenotype (%): 75% and 79%
[3]; [7]
  Population Apoptotic (%): 87% and 43%
  Population Fragmented Nuclei (%): 8% and 5%
  Population Healthy Nuclei (%): 73% and 82%
  Population Hoechst High Intensity Objects (%): 0%
  Population Membrane Permeable-Phenotype (%): 0% and 1%
  Population Mitochondria Different-Phenotype (%): 0%
  Population Normal (%): 100%
  Population Pyknosed Nuclei (%): 17% and 12%
  Population Tubulin-Different-Phenotype (%): 51% and 90%
[3]; [8]
  Population Apoptotic (%): 33% and 48%
  Population Fragmented Nuclei (%): 6% and 1%
  Population Healthy Nuclei (%): 79% and 89%
  Population Hoechst High Intensity Objects (%): 0%
  Population Membrane Permeable-Phenotype (%): 2% and 1%
  Population Mitochondria Different-Phenotype (%): 2% and 0%
  Population Mitotic Cells (%): 66% and 51%
  Population Normal (%): 100% and 99%
  Population Pyknosed Nuclei (%): 13% and 8%
  Population Tubulin-Different-Phenotype (%): 85% and 83%
[3]; [9]
  Population Apoptotic (%): 90% and 51%
  Population Fragmented Nuclei (%): 1% and 6%
  Population Healthy Nuclei (%): 79% and 83%
  Population Hoechst High Intensity Objects (%): 0%
  Population Membrane Permeable-Phenotype (%): 2%
  Population Mitochondria Different-Phenotype (%): 2% and 1%
  Population Normal (%): 100%
  Population Pyknosed Nuclei (%): 18% and 10%
  Population Tubulin-Different-Phenotype (%): 66% and 90%
